ChEMBL document CHEMBL2057127, “Design, synthesis, modeling, biological evaluation and photoaffinity labeling studies of novel series of photoreactive benzamide probes for histone deacetylase 2” (Bioorg Med Chem Lett, 2012)
Activity calls are given as the source filed them. The rule behind the calls is not given here.

Tests used:
[1] = molecular target: Histone deacetylase 3 (Homo sapiens) (UniProt O15379); assay: Inhibition of human recombinant HDAC3 using Boc-L-Lys (Ac)-AMC as substrate at 10 uM by spectrofluorometric analysis; settings: TDE = time-dependent effect
[2] = molecular target: T1, Histone deacetylase 2 (Homo sapiens, UniProt Q92769); assay: Inhibition of HDAC2 in human MDA-MB-231 cells assessed as inhibition of H4 deacetylation at 50 uM after 24 hrs by Western blot analysis; assay type: cell-based
In short: (§1)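 MDA-MB-231 cells grown to 90% confluence in DMEM/10% FBS and treated with probes (50 µM final) or DMSO for 24 h at 37 °C, 5% CO2. Cells lysed in RIPA buffer with protease/phosphatase inhibitors, 25 µg total protein run on SDS-PAGE. Western blot with anti-acetyl histone H4, GAPDH as loading control; three independent experiments.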

[3] = molecular target: T1, Histone deacetylase 2; assay: Binding affinity to His-tagged human HDAC2 assessed as decrease in biotinylation of HDAC2 at 25 uM preincubated for 24 hrs measured after 1 hr by Western blot analysis in presence of five-fold molar excess of Trichostatin A
[4] = molecular target: T2, Histone deacetylase 1 (Homo sapiens, UniProt Q13547); assay: Inhibition of HDAC1 in human MDA-MB-231 cells assessed as inhibition of H4 deacetylation at 50 uM after 24 hrs by Western blot analysis; assay type: cell-based; in short: as §1
[5] = molecular target: T3, Histone deacetylase 8 (Homo sapiens) (UniProt Q9BY41); assay: Inhibition of human recombinant HDAC8 using BML-KI-178 as substrate at 10 uM by spectrofluorometric analysis; settings: TDE = time-dependent effect
T3 sequence (whole entry): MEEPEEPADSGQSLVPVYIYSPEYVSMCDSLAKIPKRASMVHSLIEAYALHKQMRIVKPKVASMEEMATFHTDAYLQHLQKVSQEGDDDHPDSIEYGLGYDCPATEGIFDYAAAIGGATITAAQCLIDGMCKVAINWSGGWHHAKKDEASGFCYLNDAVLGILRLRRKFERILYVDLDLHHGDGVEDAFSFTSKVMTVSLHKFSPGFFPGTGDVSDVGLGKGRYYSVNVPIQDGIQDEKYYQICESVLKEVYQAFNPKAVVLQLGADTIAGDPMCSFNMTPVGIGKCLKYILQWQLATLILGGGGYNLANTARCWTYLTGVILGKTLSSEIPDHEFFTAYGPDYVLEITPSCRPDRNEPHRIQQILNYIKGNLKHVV

[6] = molecular target: T1, Histone deacetylase 2; assay: Inhibition of human recombinant HDAC2 using Boc-L-Lys (Ac)-AMC as substrate preincubated with compound for 3 hrs measured after 35 mins by spectrofluorometric analysis
[7] = molecular target: T1, Histone deacetylase 2; assay: Inhibition of human recombinant HDAC2 using Boc-L-Lys (Ac)-AMC as substrate preincubated with compound for 24 hrs measured after 35 mins by spectrofluorometric analysis
[8] = molecular target: T1, Histone deacetylase 2; assay: Inhibition of human recombinant HDAC2 using Boc-L-Lys (Ac)-AMC as substrate preincubated with compound for 5 mins measured after 35 mins by spectrofluorometric analysis
[9] = molecular target: T2, Histone deacetylase 1; assay: Inhibition of human recombinant HDAC1 using Boc-L-Lys (Ac)-AMC as substrate preincubated with compound for 3 hrs measured after 35 mins by spectrofluorometric analysis
[10] = molecular target: T2, Histone deacetylase 1; assay: Inhibition of human recombinant HDAC1 using Boc-L-Lys (Ac)-AMC as substrate preincubated with compound for 5 mins measured after 35 mins by spectrofluorometric analysis

T2 sequence (Q13547 whole entry): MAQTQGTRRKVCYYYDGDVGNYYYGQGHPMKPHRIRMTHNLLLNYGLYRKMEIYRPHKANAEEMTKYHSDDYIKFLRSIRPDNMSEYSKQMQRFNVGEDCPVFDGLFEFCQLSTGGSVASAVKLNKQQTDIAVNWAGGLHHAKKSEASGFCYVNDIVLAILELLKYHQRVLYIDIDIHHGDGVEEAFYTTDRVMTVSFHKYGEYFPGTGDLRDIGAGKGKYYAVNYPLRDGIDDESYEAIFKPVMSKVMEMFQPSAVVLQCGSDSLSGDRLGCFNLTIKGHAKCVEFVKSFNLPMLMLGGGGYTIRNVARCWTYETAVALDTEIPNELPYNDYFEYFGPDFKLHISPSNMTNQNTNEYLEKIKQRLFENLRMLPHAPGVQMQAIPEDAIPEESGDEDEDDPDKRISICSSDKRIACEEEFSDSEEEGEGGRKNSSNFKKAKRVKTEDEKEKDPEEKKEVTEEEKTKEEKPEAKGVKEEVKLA
T1 sequence (Q92769 whole entry): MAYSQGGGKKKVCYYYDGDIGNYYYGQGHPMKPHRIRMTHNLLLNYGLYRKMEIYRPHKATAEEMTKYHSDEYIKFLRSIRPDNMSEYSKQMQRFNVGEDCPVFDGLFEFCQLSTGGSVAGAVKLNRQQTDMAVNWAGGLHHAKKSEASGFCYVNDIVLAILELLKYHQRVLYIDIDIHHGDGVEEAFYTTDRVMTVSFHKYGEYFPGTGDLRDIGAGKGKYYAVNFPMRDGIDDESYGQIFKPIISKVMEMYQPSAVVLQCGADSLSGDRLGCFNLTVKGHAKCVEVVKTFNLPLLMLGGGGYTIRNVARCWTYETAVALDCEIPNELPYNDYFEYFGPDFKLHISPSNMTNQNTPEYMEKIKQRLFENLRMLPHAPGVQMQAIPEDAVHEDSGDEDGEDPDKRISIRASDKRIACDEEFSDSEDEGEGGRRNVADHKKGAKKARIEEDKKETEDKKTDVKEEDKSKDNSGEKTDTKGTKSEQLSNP
Chain of Histone deacetylase 3 (Homo sapiens) (O15379 whole entry): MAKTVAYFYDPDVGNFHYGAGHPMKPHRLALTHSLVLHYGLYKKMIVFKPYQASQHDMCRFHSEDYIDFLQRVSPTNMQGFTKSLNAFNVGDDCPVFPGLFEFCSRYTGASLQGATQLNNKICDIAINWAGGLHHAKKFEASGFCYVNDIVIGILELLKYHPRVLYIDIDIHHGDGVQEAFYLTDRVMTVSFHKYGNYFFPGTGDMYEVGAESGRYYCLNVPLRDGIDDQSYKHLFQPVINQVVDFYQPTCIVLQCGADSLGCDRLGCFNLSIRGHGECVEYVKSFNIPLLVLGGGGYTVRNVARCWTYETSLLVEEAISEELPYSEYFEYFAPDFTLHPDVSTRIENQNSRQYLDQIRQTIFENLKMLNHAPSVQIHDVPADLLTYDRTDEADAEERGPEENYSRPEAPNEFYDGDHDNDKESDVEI

Compound	inhibition [1]	inhibition [2]	Activity [3]	inhibition [4]	inhibition [5]	IC50 [6] [µM]	IC50 [7] [µM]	IC50 [8] [µM]	IC50 [9] [µM]	IC50 [10] [µM]
[N-]=[N+]=NCc1cc(COC(=O)NCc2ccc(C(=O)Nc3cc(-c4ccccc4)ccc3N)cc2)cc(N=[N+]=[N-])c1	tde	Active	Active	Active	tde	–	–	–	–	–
[N-]=[N+]=NCc1cc(N=[N+]=[N-])cc(C(=O)Nc2cc(-c3ccccc3)ccc2N)c1	tde	Active	Active	Active	tde	–	–	–	–	–
Nc1ccc(-c2ccccc2)cc1NC(=O)c1ccc(CNC(=O)OCc2ccccc2)cc1	tde	–	–	–	tde	–	–	–	–	–
[N-]=[N+]=Nc1ccc(C(=O)Nc2cc(-c3ccccc3)ccc2N)cc1	tde	Active	–	Active	tde	–	–	–	–	–
[N-]=[N+]=NCCC(=O)Nc1ccc(C(=O)Nc2cc(N=[N+]=[N-])ccc2N)cc1	tde	–	Active	–	tde	–	–	–	–	–
[N-]=[N+]=Nc1ccc(C(=O)Nc2cc(-c3cccs3)ccc2N)cc1	tde	Active	–	Active	tde	–	–	–	–	–
Nc1ccc(-c2ccccc2)cc1NC(=O)c1ccccc1	tde	–	–	–	tde	0.35	0.14	1.2	0.052	0.41
[N-]=[N+]=NCc1cc(COC(=O)NCc2ccc(C(=O)Nc3cc(-c4cccs4)ccc3N)cc2)cc(N=[N+]=[N-])c1	tde	Active	Active	Active	tde	–	–	–	–	–
[N-]=[N+]=Nc1cccc(COC(=O)NCc2ccc(C(=O)Nc3cc(-c4ccccc4)ccc3N)cc2)c1	tde	Active	–	Active	tde	1	0.32	3.8	0.78	3.8
[N-]=[N+]=NCCOc1ccc(C(=O)Nc2cc(-c3cccs3)ccc2N)cc1N=[N+]=[N-]	tde	Active	Active	Active	tde	6.6	–	17	3.8	18
[N-]=[N+]=NCCOc1ccc(C(=O)Nc2cc(-c3ccccc3)ccc2N)cc1N=[N+]=[N-]	tde	Active	Active	Active	tde	6.5	–	34	2.7	23
[N-]=[N+]=NCc1cc(N=[N+]=[N-])cc(C(=O)Nc2cc(-c3cccs3)ccc2N)c1	tde	Active	Active	Active	tde	–	–	–	1.4	5.6
